Results reported in ChEMBL document CHEMBL1155010, “Synthesis and biological evaluation of substituted [18F]imidazo[1,2-a]pyridines and [18F]pyrazolo[1,5-a]pyrimidines for the study of the peripheral benzodiazepine receptor using positron emission tomography” (J Med Chem, 2008).

What was measured:
[1] = Lipophilicity, log p at pH 7.5; assay type: physicochemical; conditions: buffer
How it was run: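 RP-HPLC on a C18 column with methanol/0.1 M phosphate buffer pH 7.5 (60/40) at 1 mL/min. Samples were dissolved in methanol. log P7.5 was estimated by comparing retention time with that of reference compounds of known log P.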

[2] = Displacement of [3H]flumazenil from central benzodiazepine receptor in rat brain cortex membrane; assay type: cell membranes
How it was run: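 Rat brain cortex membranes (100-150 µg protein) were incubated in triplicate at 25 °C for 45 min with [3H]flumazenil (2 nM) and 7 ligand concentrations (10^-10 to 10^-5 M). Nonspecific binding was set with flumazenil 20 µM. Assays were filtered, washed with ice-cold Tris/HCl pH 7.4 and counted. Ki was derived from IC50 by Cheng-Prusoff.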

[3] = tested on: Blood; test: Biodistribution in Sprague-Dawley rat blood at 1 MBq, iv after 4 hrs; assay type: ADME, organism-based; conditions: in vivo
How it was run: (§1)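 Male SD rats aged 8-10 weeks got 1 MBq [18F]tracer by tail vein in 0.1 mL. Groups of n = 4 were killed (CO2, then cervical fracture) at 0.25, 0.5, 1 and 4 h. Organs were weighed and gamma counted against a diluted standard of the injectate. Results are %ID per gram wet tissue, mean with standard deviation.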

[4] = tested on: Liver; test: Biodistribution in Sprague-Dawley rat liver assessed per gram of tissue at 1 MBq, iv after 0.25 hrs; assay type: ADME, organism-based; conditions: in vivo; how it was run: as §1
[5] = Biodistribution in Sprague-Dawley rat testis assessed per gram of tissue at 1 MBq, iv after 1 hr; assay type: ADME, organism-based; conditions: in vivo; how it was run: as §1
[6] = tested on: Femur; test: Biodistribution in Sprague-Dawley rat femur at 1 MBq, iv after 4 hrs; assay type: ADME, organism-based; conditions: in vivo; how it was run: as §1
[7] = tested on: Heart; test: Biodistribution in Sprague-Dawley rat heart assessed per gram of tissue at 1 MBq, iv after 1 hr; assay type: ADME, organism-based; conditions: in vivo; how it was run: as §1
[8] = tested on: Kidney; test: Biodistribution in Sprague-Dawley rat kidney assessed per gram of tissue at 1 MBq, iv after 1 hr; assay type: ADME, organism-based; conditions: in vivo; how it was run: as §1
[9] = tested on: Adrenal; test: Biodistribution in Sprague-Dawley rat adrenals assessed per gram of tissue at 1 MBq, iv after 0.5 hrs; assay type: ADME, organism-based, Adrenal tissue; conditions: in vivo; how it was run: as §1
[10] = Metabolic stability in Sprague-Dawley rat frontal cortex assessed as drug remaining at 30 MBq after 4 hrs by Radio-HPLC analysis; assay type: ADME, tissue-based; conditions: read-out: Stability
How it was run: (§2)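 Rats received 30 MBq tracer and were sampled at 0.25, 0.5, 1 and 4 h. Plasma was diluted with water containing unlabeled carrier and KF and injected directly. Frontal cortex or olfactory bulb was sonicated in acetonitrile/water 1:1 with carrier and KF, centrifuged, and the supernatant diluted. Radio-HPLC used a precolumn switched to C18 with a CH3CN/0.05 M sodium acetate pH 5.5 gradient. Result is % parent remaining.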

[11] = tested on: Blood; test: Biodistribution in Sprague-Dawley rat blood at 1 MBq, iv after 1 hr; assay type: ADME, organism-based; conditions: in vivo
How it was run: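 Male SD rats, 8-10 weeks old, given 1 MBq [18F]radiotracer by tail-vein injection in 0.1 mL. Groups of 4 killed (CO2, then cervical fracture) at 0.25, 0.5, 1 and 4 h post-injection. Tissues weighed and gamma-counted against a diluted standard of the injected solution. Activity expressed as %ID per gram wet tissue.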

[12] = tested on: Lung; test: Biodistribution in Sprague-Dawley rat lungs assessed per gram of tissue at 1 MBq, iv after 0.5 hrs; assay type: ADME, organism-based; conditions: in vivo; how it was run: as §1
[13] = tested on: Blood; test: Biodistribution in Sprague-Dawley rat blood at 1 MBq, iv after 0.25 hrs; assay type: ADME, organism-based; conditions: in vivo; how it was run: as §1
[14] = Metabolic stability in Sprague-Dawley rat frontal cortex assessed as drug remaining at 30 MBq after 0.25 hrs by Radio-HPLC analysis; assay type: ADME, tissue-based; conditions: read-out: Stability; how it was run: as §2
[15] = tested on: Lung; test: Biodistribution in Sprague-Dawley rat lungs assessed per gram of tissue at 1 MBq, iv after 0.25 hrs; assay type: ADME, organism-based; conditions: in vivo; how it was run: as §1
[16] = tested on: Adrenal; test: Biodistribution in Sprague-Dawley rat adrenals assessed per gram of tissue at 1 MBq, iv after 1 hr; assay type: ADME, organism-based, Adrenal tissue; conditions: in vivo; how it was run: as §1
[17] = Biodistribution in Sprague-Dawley rat testis assessed per gram of tissue at 1 MBq, iv after 0.25 hrs; assay type: ADME, organism-based; conditions: in vivo; how it was run: as §1
[18] = tested on: Spleen; test: Biodistribution in Sprague-Dawley rat spleen assessed per gram of tissue at 1 MBq, iv after 4 hrs; assay type: ADME, organism-based; conditions: in vivo; how it was run: as §1
[19] = tested on: Spleen; test: Biodistribution in Sprague-Dawley rat spleen assessed per gram of tissue at 1 MBq, iv after 1 hr; assay type: ADME, organism-based; conditions: in vivo; how it was run: as §1
[20] = tested on: Femur; test: Biodistribution in Sprague-Dawley rat femur at 1 MBq, iv after 0.25 hrs; assay type: ADME, organism-based; conditions: in vivo; how it was run: as §1
[21] = Biodistribution in Sprague-Dawley rat testis assessed per gram of tissue at 1 MBq, iv after 4 hrs; assay type: ADME, organism-based; conditions: in vivo; how it was run: as §1
[22] = Metabolic stability in Sprague-Dawley rat plasma assessed as drug remaining at 30 MBq after 0.25 hrs by Radio-HPLC analysis; assay type: ADME, cell-free; conditions: read-out: Stability; how it was run: as §2
[23] = tested on: Liver; test: Biodistribution in Sprague-Dawley rat liver assessed per gram of tissue at 1 MBq, iv after 1 hr; assay type: ADME, organism-based; conditions: in vivo; how it was run: as §1
[24] = tested on: Kidney; test: Biodistribution in Sprague-Dawley rat kidney assessed per gram of tissue at 1 MBq, iv after 0.25 hrs; assay type: ADME, organism-based; conditions: in vivo; how it was run: as §1
[25] = Biodistribution in Sprague-Dawley rat testis assessed per gram of tissue at 1 MBq, iv after 0.5 hrs; assay type: ADME, organism-based; conditions: in vivo; how it was run: as §1
[26] = tested on: Heart; test: Biodistribution in Sprague-Dawley rat heart assessed per gram of tissue at 1 MBq, iv after 4 hrs; assay type: ADME, organism-based; conditions: in vivo; how it was run: as §1
[27] = tested on: Spleen; test: Biodistribution in Sprague-Dawley rat spleen assessed per gram of tissue at 1 MBq, iv after 0.5 hrs; assay type: ADME, organism-based; conditions: in vivo; how it was run: as §1
[28] = tested on: Lung; test: Biodistribution in Sprague-Dawley rat lungs assessed per gram of tissue at 1 MBq, iv after 4 hrs; assay type: ADME, organism-based; conditions: in vivo; how it was run: as §1
[29] = tested on: Liver; test: Biodistribution in Sprague-Dawley rat liver assessed per gram of tissue at 1 MBq, iv after 0.5 hrs; assay type: ADME, organism-based; conditions: in vivo; how it was run: as §1
[30] = tested on: Spleen; test: Biodistribution in Sprague-Dawley rat spleen assessed per gram of tissue at 1 MBq, iv after 0.25 hrs; assay type: ADME, organism-based; conditions: in vivo; how it was run: as §1
[31] = tested on: Adrenal; test: Biodistribution in Sprague-Dawley rat adrenals assessed per gram of tissue at 1 MBq, iv after 0.25 hrs; assay type: ADME, organism-based, Adrenal tissue; conditions: in vivo; how it was run: as §1
[32] = tested on: Heart; test: Biodistribution in Sprague-Dawley rat heart assessed per gram of tissue at 1 MBq, iv after 0.5 hrs; assay type: ADME, organism-based; conditions: in vivo; how it was run: as §1
[33] = tested on: Heart; test: Biodistribution in Sprague-Dawley rat heart assessed per gram of tissue at 1 MBq, iv after 0.25 hrs; assay type: ADME, organism-based; conditions: in vivo; how it was run: as §1
[34] = tested on: Lung; test: Biodistribution in Sprague-Dawley rat lungs assessed per gram of tissue at 1 MBq, iv after 1 hr; assay type: ADME, organism-based; conditions: in vivo; how it was run: as §1
[35] = tested on: Kidney; test: Biodistribution in Sprague-Dawley rat kidney assessed per gram of tissue at 1 MBq, iv after 4 hrs; assay type: ADME, organism-based; conditions: in vivo; how it was run: as §1
[36] = tested on: Liver; test: Biodistribution in Sprague-Dawley rat liver assessed per gram of tissue at 1 MBq, iv after 4 hrs; assay type: ADME, organism-based; conditions: in vivo; how it was run: as §1
[37] = tested on: Adrenal; test: Biodistribution in Sprague-Dawley rat adrenals assessed per gram of tissue at 1 MBq, iv after 4 hrs; assay type: ADME, organism-based, Adrenal tissue; conditions: in vivo; how it was run: as §1
[38] = tested on: Kidney; test: Biodistribution in Sprague-Dawley rat kidney assessed per gram of tissue at 1 MBq, iv after 0.5 hrs; assay type: ADME, organism-based; conditions: in vivo; how it was run: as §1
[39] = Metabolic stability in Sprague-Dawley rat olfactory bulb assessed as drug remaining at 30 MBq after 4 hrs by Radio-HPLC analysis; assay type: ADME, tissue-based; conditions: read-out: Stability; how it was run: as §2
[40] = Ratio of drug level in olfactory bulb to blood in Sprague-Dawley rat at 1 MBq, iv; assay type: ADME
How it was run: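 Same rat biodistribution as above: 1 MBq iv by tail vein, n = 4 per time point, 0.25-4 h, gamma counting as %ID/g. Ratio is the olfactory bulb radioactivity concentration divided by the blood concentration at each time.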

[41] = Metabolic stability in Sprague-Dawley rat olfactory bulb assessed as drug remaining at 30 MBq after 0.25 hrs by Radio-HPLC analysis; assay type: ADME, tissue-based; conditions: read-out: Stability; how it was run: as §2
[42] = Metabolic stability in Sprague-Dawley rat plasma assessed as drug remaining at 30 MBq after 4 hrs by Radio-HPLC analysis; assay type: ADME, cell-free; conditions: read-out: Stability; how it was run: as §2

Row | Compound | logD [1] | Ki [2] [µM] | Drug uptake [4] [%ID] | Drug uptake [5] [%ID] | Drug uptake [6] [% ID/g] | Drug uptake [7] [%ID] | Drug uptake [8] [%ID] | Drug uptake [9] [%ID] | remaining at 4 h [10] [%] | Drug uptake [11] [% ID/g] | Drug uptake [12] [%ID] | remaining at 0.25 h [14] [%] | Drug uptake [15] [%ID] | Drug uptake [16] [%ID] | Drug uptake [17] [%ID] | Drug uptake [18] [%ID] | Drug uptake [19] [%ID] | Drug uptake [20] [% ID/g] | Drug uptake [21] [%ID] | Drug uptake [23] [%ID] | other results
1 | CCN(CC)C(=O)Cc1c(-c2ccc(OCCCF)cc2)nn2c(C)cc(C)nc12 | 3.2 | > 5 |  |  |  |  |  |  |  |  |  |  |  |  |  |  |  |  |  |  | 
2 | CCN(CC)C(=O)Cc1c(-c2ccc(OCCC[18F])cc2)nn2c(C)cc(C)nc12 |  |  | 1.08 | 0.32 | 2.2 | 8.7 | 4.7 | 7.9 | 30 | 0.1 | 12.4 | 55 | 20 | 11 | 0.27 | 3.6 | 5.1 | 0.6 | 0.43 | 0.69 | Drug uptake [3]: 0.1 % ID/g; Drug uptake [13]: 0.3 % ID/g; remaining at 0.25 h [22]: 10%; Drug uptake [24]: 5.5 %ID; Drug uptake [25]: 0.28 %ID; Drug uptake [26]: 5.8 %ID; Drug uptake [27]: 5.5 %ID; Drug uptake [28]: 3.3 %ID; Drug uptake [29]: 0.98 %ID; Drug uptake [30]: 5.5 %ID; Drug uptake [31]: 8 %ID; Drug uptake [32]: 9 %ID; Drug uptake [33]: 9 %ID; Drug uptake [34]: 7.1 %ID; Drug uptake [35]: 3.2 %ID; Drug uptake [36]: 0.38 %ID; Drug uptake [37]: 12.2 %ID; Drug uptake [38]: 4.9 %ID
3 | CCN(CC)C(=O)Cc1c(-c2ccc(OCC[18F])cc2)nn2c(C)cc(C)nc12 [DPA-714 F-18] |  |  | 0.63 | 0.27 | 0.7 | 6.4 | 3.5 | 6.6 | 10 | 0.1 | 8.8 | 55 | 14.6 | 7.8 | 0.18 | 3.9 | 4.5 | 0.4 | 0.35 | 0.4 | remaining at 4 h [39]: 40%; Kp [40]: 2; remaining at 0.25 h [41]: 80%; Drug uptake [24]: 3.8 %ID; Drug uptake [25]: 0.21 %ID; Drug uptake [26]: 4.3 %ID; Drug uptake [27]: 4.7 %ID; Drug uptake [28]: 2.8 %ID; Drug uptake [29]: 0.54 %ID; Drug uptake [30]: 4.6 %ID; Drug uptake [31]: 5.6 %ID; Drug uptake [32]: 5.6 %ID; Drug uptake [33]: 5.8 %ID; Drug uptake [34]: 5.7 %ID; Drug uptake [35]: 2.4 %ID; Drug uptake [36]: 0.29 %ID; remaining at 4 h [42]: < 1%; Drug uptake [37]: 9.7 %ID; Drug uptake [38]: 3.6 %ID
4 | CCN(CC)C(=O)Cc1c(-c2ccc(OCCF)cc2)nn2c(C)cc(C)nc12 [DPA-714] | 2.5 | > 5 |  |  |  |  |  |  |  |  |  |  |  |  |  |  |  |  |  |  | 
